Among the data in ChEMBL document CHEMBL4145651, “Kleinhospitine E and Cycloartane Triterpenoids from Kleinhovia hospita” (J Nat Prod, 2018) are IC50, CC50 and selectivity ratio values, retold here.

As a reminder, the IC50 is the midpoint of a concentration-inhibition curve. One may read the CC50 as the concentration that lowers cell viability or growth by half.

In one series the test system is A549. Nature of the series: Antiproliferative activity against human A549 cells after 72 hrs by SRB assay. In kind it is functional, cell-based. To be noted: A549, 72 h. (In general: The SRB assay estimates cell density from bound dye.)
A further series deals with MDA-MB-231. Description: Antiproliferative activity against human MDA-MB-231 cells after 72 hrs by SRB assay. Type of series: functional, cell-based. To be noted: MDA-MB-231, 72 h.
Series [1] in a line: Antiproliferative activity against human KBVIN cells after 72 hrs by SRB assay. In kind it is functional, cell-based.
In a further series the test system is KB. Nature of the series: Antiproliferative activity against human KB cells after 72 hrs by SRB assay. In kind it is functional, cell-based.
In a further series the test system is MCF7. Nature of the series: Antiproliferative activity against human MCF7 cells after 72 hrs by SRB assay. Type of series: functional, cell-based. To be noted: MCF7, 72 h.
Series [2] can be described thus: Cytotoxicity against human MT4 cells assessed as reduction in cell viability after 3 days by cytoTox-Glo reagent based assay.
Series [3] deals with Human immunodeficiency virus 1. Nature of the series: Antiviral activity against HIV1 NL4-3 infected in human MT4 cells assessed as inhibition of viral replication after 3 days by luciferase reporter gene assay. In kind it is functional, organism-based. The method in brief:
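MT4 cells (1 × 10^5 cells/mL) infected with HIV-1 NL4-3 Nanoluc-sec reporter virus at 50 TCID50/well alongside a range of compound concentrations (multicycle replication). Supernatants harvested on day 3 post-infection and read for secreted luciferase (Nano-Glo).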
Background: A reporter such as luciferase makes a cellular process visible.

Series [4] is described as follows: Selectivity index, ratio of CC50 for human MT4 cells to IC50 for HIV1 NL4-3 infected in human MT4 cells. Type of series: toxicity, cell-based. To be noted: read-out: Ratio CC50/IC50. In short, it runs like this: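 Selectivity index computed as CC50 (MT4 CytoTox-Glo, 3 days) divided by anti-HIV IC50 (NL4-3 Nanoluc-sec luciferase in MT4, day 3); SI below 5 regarded as no selective activity.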

[5] abbreviates: Human immunodeficiency virus 1, NL4-3, MT4, 72 h, read-out: IC50.

As for `CC(C)=CC(=O)C[C@@H](C)[C@H]1CC[C@@]2(C)[C@@H]3CC[C@H]4C(C)(C)C(=O)C=C[C@@]45C[C@@]35CC[C@]12C`, the IC50 (with A549; with MDA-MB-231; in series [1]; in the series with KB; in the series on MCF7) was over 10 µM in each case.

`CC(C)=CC(=O)CC(C(=O)O)[C@H]1CC[C@@]2(C)[C@@H]3CC[C@H]4C(C)(C)C(=O)C=C[C@@]45C[C@@]35CC[C@]12C` (some centres undefined): the IC50 (with A549; with MDA-MB-231; in series [1]; in the series with KB; with MCF7) was over 10 µM each time.

Consider `CO[C@H]1O[C@]2(C=C(C)C(=O)O2)C[C@@H]1[C@H]1CC[C@@]2(C)[C@@H]3CC[C@H]4C(C)(C)C(=O)C=C[C@@]45C[C@@]35CC[C@]12C`, for which the IC50 in the series with A549 is 8.9 µM; with MDA-MB-231, over 10 µM; in series [1] it was 6.1 µM; in the series on KB, over 10 µM; in the series with MCF7, 10 µM.

As for `CC1=C[C@@]2(C[C@H]([C@H]3CC[C@@]4(C)[C@@H]5CC[C@H]6C(C)(C)C(=O)C=C[C@]67C[C@]57CC[C@]34C)CO2)OC1=O`, in series [2], the CC50 at 72 h was 4.6 µM. Moreover, the IC50 is over 10 µM with A549; over 10 µM in the series on MDA-MB-231; 0.8 µM in series [3] (setting [5]); over 10 µM in series [1]; over 10 µM in the series with KB; over 10 µM in the series on MCF7. Also, the selectivity ratio in series [4] worked out at 5.8.

Consider `CC1(C)CC[C@]2(C)CC=C3[C@]4(C)CC[C@H]5C(C)(C)C(=O)CC[C@]5(C)[C@H]4CC[C@@]3(C)[C@@H]2C1` [TARAXERONE], for which the IC50 (in the series with A549; with MDA-MB-231; in series [1]; in the series with KB; with MCF7) was over 10 µM throughout.

`CC1=C[C@@]2(C[C@H]([C@H]3CC[C@@]4(C)[C@@H]5CC[C@H]6C(C)(C)C(=O)C=C[C@@]67C[C@@]57CC[C@]34C)CO2)OC1=O`: the IC50 is 8.2 µM in the series with A549; over 10 µM in the series on MDA-MB-231; over 10 µM in series [1]; over 10 µM in the series with KB; over 10 µM in the series with MCF7.

For `CO[C@H]1O[C@@]2(C=C(C)C(=O)O2)C[C@@H]1[C@H]1CC[C@@]2(C)[C@@H]3CC[C@H]4C(C)(C)C(=O)C=C[C@@]45C[C@@]35CC[C@]12C`, the IC50 in the series on A549 is over 10 µM; in the series on MDA-MB-231 it was over 10 µM; in series [3] (mt4), “Not Active”; in series [1] it was over 10 µM; in the series with KB it was over 10 µM; in the series with MCF7, over 10 µM. Moreover, the selectivity ratio in series [4] is under 5.

As to `CO[C@H]1O[C@]2(C=C(C)C(=O)O2)C[C@@H]1[C@H]1CC[C@@]2(C)[C@@H]3CC[C@H]4C(C)(C)C(=O)C=C[C@]45C[C@]35CC[C@]12C`, the CC50 at 72 h in series [2] was 12.6 µM. For the same molecule, the half-inhibitory concentration (IC50) is over 10 µM in the series with A549; over 10 µM with MDA-MB-231; 2.4 µM in series [3] (setting [5]); over 10 µM in series [1]; over 10 µM in the series with KB; over 10 µM with MCF7. Besides, the selectivity ratio in series [4] is 5.3.

Take `CC(=O)O[C@H]1C(=O)[C@@]2(C)[C@H]([C@H](OC(=O)c3ccccc3)[C@]3(O)C[C@H](OC(=O)[C@H](O)[C@@H](NC(=O)c4ccccc4)c4ccccc4)C(C)=C1C3(C)C)[C@]1(OC(C)=O)CO[C@@H]1C[C@@H]2O` [PACLITAXEL]: the IC50 in the series on A549 worked out at 0.0063 µM; with MDA-MB-231 it was 0.0081 µM; in series [1], 2.79 µM; in the series on MCF7, 0.0112 µM.

As for `CC(C)=CC(=O)C[C@@H](C)[C@H]1CC[C@@]2(C)[C@@H]3CC[C@H]4C(C)(C)C(=O)C=C[C@]45C[C@]35CC[C@]12C`, the IC50 with A549 was over 10 µM; in the series on MDA-MB-231 it was over 10 µM; in series [3] (mt4) it was “Not Active”; in series [1] it was 8.4 µM; in the series on KB, over 10 µM; with MCF7, over 10 µM. Moreover, in series [4], the selectivity ratio was under 5.

Regarding `CO[C@@H]1O[C@@]2(C=C(C)C(=O)O2)C[C@@H]1[C@H]1CC[C@@]2(C)[C@@H]3CC[C@H]4C(C)(C)C(=O)C=C[C@@]45C[C@@]35CC[C@]12C`, the IC50 in the series with A549 is 9.1 µM; with MDA-MB-231, over 10 µM; in series [3] (mt4) it was “Not Active”; in series [1], 5.7 µM; in the series with KB, over 10 µM; in the series with MCF7, over 10 µM. Also, in series [4], the selectivity ratio was under 5.

Regarding `CC(=O)/C=C1/C=C([C@H]2CC[C@@]3(C)[C@@H]4CC[C@H]5C(C)(C)C(=O)C=C[C@@]56C[C@@]46CC[C@]23C)C(=O)N1`, the half-inhibitory concentration (IC50) in the series with A549 is 9.4 µM; in the series on MDA-MB-231, 10 µM; in series [3] (mt4), “Not Active”; in series [1] it was 6.9 µM; with KB, 8 µM; with MCF7, over 10 µM. For the same molecule, in series [4], the selectivity ratio is under 5.

Turning to `Cc1cn([C@H]2C[C@H](N=[N+]=[N-])[C@@H](CO)O2)c(=O)[nH]c1=O` [ZIDOVUDINE], the CC50 at 72 h in series [2] is over 3.74 µM.
